Measured values collected from several papers.
Protocols differ between the studies behind these lines.
Target: Tyrosine-protein kinase CSK (CSK, Homo sapiens, UniProt P41240)

Structure (SMILES)	test	test system	conditions	endpoint	value
C[C@@H]1CN(c2cc(-c3nn(C)c4ccc(OC5(C)CC5)cc34)ncn2)C[C@H](C)O1	cell-free assay, competition with immobilised ligand	–	1 µM	remaining binding	100%
COc1cc(/C=C/C(=O)CC(=O)/C=C/c2ccc(O)c(OC)c2)ccc1O	enzyme activity, inhibitor	–	1 µM	activity vs control	78%
CC(C)(O)[C@H]1CC[C@H](Nc2ccc3ncc(-c4cccc(C(F)(F)F)c4)n3n2)CC1	enzyme activity, inhibitor	–	1 µM	remaining activity	95.3%
Cc1nc(Nc2ncc(C(=O)Nc3c(C)cccc3Cl)s2)cc(N2CCN(CCO)CC2)n1	enzyme activity, inhibitor	–	0.5 µM	activity vs control	7.11%
Cc1ccc(NC(=O)c2ccc(C)c(C(F)(F)F)c2)cc1C#Cc1nn(C2CCC(O)CC2)c2ncnc(N)c12 (centres unmarked)	cell-free assay, inhibitor	–	10 µM	remaining signal	-1%
CN1CC(Oc2cnc(C#N)cc2-c2ccn3nc(NC(=O)C4CC4)cc3c2)C1	enzyme activity, inhibitor	–	1 µM	inhibition	-11%
O=C(CSc1nc2nccnc2c(=O)n1CCc1ccccc1)Nc1nccs1	enzyme activity, inhibitor	–	10 µM	inhibition	6%
Nc1ncnc2occ(-c3ccc(NC(=O)Nc4cc(C(F)(F)F)ccc4F)cc3)c12	enzyme activity, inhibitor	–	20 µM	remaining activity	2%
CNC(=O)c1ccc(Nc2ncc(C(F)(F)F)c(NCc3nccnc3N(C)S(C)(=O)=O)n2)cc1	cell-free assay, competition with immobilised ligand	–	0.1 µM	remaining binding	100%
CC(C)(C)C(=O)c1sc(NC2CCCCC2)nc1N	enzyme activity, inhibitor	–	10 µM	remaining activity	98%
COc1cc(-c2cn(C3CCc4ccccc4N(CC(F)(F)F)C3=O)nn2)ccc1-n1ccc(C)n1 (centres unmarked)	cell-free assay, competition with immobilised ligand	–	1 µM	remaining binding	100%
CNc1cc(Oc2cc(C(=O)Nc3cc(N4CCN(C)CC4)cc(C(F)(F)F)c3)ccc2C)ncn1	target engagement in cells, inhibitor, chemoproteomics	Huh-7	1 µM	inhibition	-15%
FC(F)(F)Oc1cccc(-c2cnc3ccc(-c4ccncc4)nn23)c1	enzyme activity, inhibitor, radiometric	–	5 µM	activity vs control	100%
COc1cc2ncnc(Nc3ccc(Oc4ccccc4)cc3C)c2cc1OC	enzyme activity, inhibitor	–	1 µM	inhibition	91%
CC(C)(C)c1nc(-c2cccc(NS(=O)(=O)c3c(F)cccc3F)c2F)c(-c2ccnc(N)n2)s1	enzyme activity, inhibitor, radiometric	–	1 µM	remaining activity	34%
O=C(Nc1cnn(-c2csc(C(=O)NC3COC3)c2)c1)Nc1c(F)cccc1Cl	enzyme activity, inhibitor	–	5 µM	remaining activity	97.5%

Structure (SMILES)	test	test system	conditions	endpoint	value
CC/C(=N\NC(=O)NCc1cccc(O)c1)c1ccc(O)c(C)c1O	enzyme activity, inhibitor	–	0.1 µM	inhibition	-4.9%
COc1cc(Nc2cnc(C#N)c(O[C@H](C)CN(C)C)n2)ncc1-c1cnn(C)c1	enzyme activity, inhibitor, radiometric	–	10 µM	remaining activity	94%
CN(c1ncccc1CNc1nc(Nc2ccc3c(c2)CC(=O)N3)ncc1C(F)(F)F)S(C)(=O)=O	enzyme activity, inhibitor	–	1 µM	inhibition	29.1%
O=C1c2ccccc2-c2n[nH]c3cccc1c23	enzyme activity, inhibitor	–	0.5 µM	activity vs control	95.6%
Cc1nc(N2CC[C@@H](O)C2)ncc1-c1cc(C(F)(F)F)cc2[nH]ncc12	cell-free assay, competition with immobilised ligand	–	1 µM	remaining binding	100%
Cc1ccc(Nc2nccc(N(C)c3ccc4c(C)n(C)nc4c3)n2)cc1S(N)(=O)=O	enzyme activity, inhibitor	–	10 µM	inhibition	24%
Cc1sc(C(=O)NC2COC2)cc1-n1cc(NC(=O)Nc2c(F)cccc2Cl)cn1	enzyme activity, inhibitor	–	10 µM	remaining activity	98%
FC(F)c1nc2ccccc2n1-c1nc(N2CCOCC2)nc(N2CCOCC2)n1	enzyme activity, inhibitor	–	10 µM	remaining activity	84%
CNC(=O)Nc1ccc2c(c1)[C@@]1(CC2)OC(=O)N(CC(=O)N(Cc2ccc(F)cc2)[C@@H](C)C(F)(F)F)C1=O	cell-free assay, competition with immobilised ligand	–	1 µM	remaining binding	100%
CNC(=O)c1cc(Oc2ccc(NC(=O)Nc3ccc(Cl)c(C(F)(F)F)c3)cc2)ccn1	enzyme activity, inhibitor	–	10 µM	inhibition	22%
COc1ccc2cc(OCC3(C(=O)O)CN(C(=O)c4ccc(F)cc4)C3)ccc2c1	cell-free assay, competition with immobilised ligand	–	1 µM	remaining binding	100%
CCN(CC)CCNC(=O)c1c(C)[nH]c(/C=C2\C(=O)Nc3ccc(F)cc32)c1C	enzyme activity, inhibitor	–	10 µM	inhibition	10%
Cc1c[nH]c2nccc(Oc3c(F)cc(Nc4cc(Cl)nc(N)n4)cc3F)c12	cell-free assay, competition with immobilised ligand	–	0.1 µM	remaining binding	87%
CS(=O)(=O)CCNCc1ccc(-c2ccc3ncnc(Nc4ccc(OCc5cccc(F)c5)c(Cl)c4)c3c2)o1	enzyme activity, inhibitor	–	0.5 µM	remaining activity	106%
Cn1nc(C(F)(F)F)cc1-c1cnc(N2CCc3cc(S(=O)(=O)Nc4c(F)cc(Cl)cc4F)cc(N4CCCC4=O)c32)nc1	cell-free assay, competition with immobilised ligand	–	1 µM	remaining binding	93%
N#CCCc1ccc2c(c1)-c1[nH]c3ccc([N+](=O)[O-])cc3c1CC(=O)N2	cell-free assay	–	0.5 µM	remaining signal	96.3%
